# ChEMBL document CHEMBL3352094, “Trehalose- and glucose-derived glycoamphiphiles: small-molecule and nanoparticle Toll-like receptor 4 (TLR4) modulators” (J Med Chem, 2014)
# pIC50: −log10 of the molar value. The source made the active and inactive calls. No cut-off for these calls is given here.
# Legend:
# [1] = target: T1, Toll-like receptor 4 (Homo sapiens, UniProt O00206); assay: Inhibition of LPS-induced TLR4 activation (unknown origin) expressed in HEK293 Blue cells compound treated for 30 mins prior LPS treatment measured after 2 to 4 hrs by spectrophotometry; type: cell-based
# In short: (§1)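 HEK-Blue cells stably transfected with TLR4, MD-2 and CD14 carry a secreted alkaline phosphatase reporter under an NF-κB/AP-1-inducible promoter. TLR4 activation by endotoxin was monitored through secreted alkaline phosphatase.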
# [2] = target: T1, Toll-like receptor 4; assay: Agonist activity at TLR4 (unknown origin) expressed in HEK293 Blue cells measured after 2 to 4 hrs by spectrophotometry; type: cell-based; in short: as §1
# [3] = test system: HEK293; assay: Cytotoxicity against HEK-Blue cells after 3 hrs by MTT assay; type: cell-based; conditions: human, hek293, 3 h
# [4] = target: T1, Toll-like receptor 4; assay: Agonist activity at human TLR4 expressed in HEK293 cells co-transfected with human MD-2/CD14 assessed as receptor signal after 2 to 4 hrs by dual luciferase reporter gene assay; type: cell-based
# In short: (§2)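 Cells were treated with increasing compound concentrations, with or without LPS stimulation (5 nM). Signal is dual-luciferase, normalized, and representative of three independent experiments.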
# [5] = target: T2, Toll-like receptor 4 (Mus musculus) (UniProt Q9QUK6); assay: Agonist activity at mouse TLR4 expressed in HEK293 cells co-transfected with mouse MD-2/CD14 assessed as receptor signal after 2 to 4 hrs by dual luciferase reporter gene assay; type: cell-based; in short: as §2
# T2 sequence (whole entry): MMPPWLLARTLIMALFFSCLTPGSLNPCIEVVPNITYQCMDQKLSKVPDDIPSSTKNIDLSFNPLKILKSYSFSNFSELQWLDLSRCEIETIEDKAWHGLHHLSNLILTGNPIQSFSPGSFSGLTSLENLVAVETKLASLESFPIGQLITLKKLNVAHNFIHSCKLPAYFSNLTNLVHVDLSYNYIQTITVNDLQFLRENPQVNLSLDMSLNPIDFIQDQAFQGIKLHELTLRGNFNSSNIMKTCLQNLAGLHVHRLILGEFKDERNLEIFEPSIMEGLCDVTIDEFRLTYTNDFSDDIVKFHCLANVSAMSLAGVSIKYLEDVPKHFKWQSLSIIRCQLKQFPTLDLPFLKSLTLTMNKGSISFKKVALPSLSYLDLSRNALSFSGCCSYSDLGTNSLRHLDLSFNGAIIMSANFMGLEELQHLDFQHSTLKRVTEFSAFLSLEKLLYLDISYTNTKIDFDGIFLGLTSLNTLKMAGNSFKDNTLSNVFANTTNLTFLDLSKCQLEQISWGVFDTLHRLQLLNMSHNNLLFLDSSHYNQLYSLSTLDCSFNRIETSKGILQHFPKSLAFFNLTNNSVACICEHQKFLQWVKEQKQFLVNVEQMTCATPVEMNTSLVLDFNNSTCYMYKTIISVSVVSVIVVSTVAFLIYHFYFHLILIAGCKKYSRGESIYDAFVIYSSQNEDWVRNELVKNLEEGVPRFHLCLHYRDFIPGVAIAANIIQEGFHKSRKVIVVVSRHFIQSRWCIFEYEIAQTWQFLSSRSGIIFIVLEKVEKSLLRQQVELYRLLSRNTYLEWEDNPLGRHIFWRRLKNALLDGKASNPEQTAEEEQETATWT
# [6] = target: T1, Toll-like receptor 4; assay: Antagonist activity at human TLR4 expressed in HEK293 cells co-transfected with human MD-2/CD14 assessed as inhibition of LPS-stimulated receptor signal after 2 to 4 hrs by dual luciferase reporter gene assay; type: cell-based; in short: as §2
# [7] = target: T2, Toll-like receptor 4 (Mus musculus); assay: (§3) Antagonist activity at mouse TLR4 expressed in HEK293 cells co-transfected with mouse MD-2/CD14 assessed as inhibition of LPS-stimulated receptor signal after 2 to 4 hrs by dual luciferase reporter gene assay; type: cell-based; in short: as §2
# [8] = target: T3, Toll-like receptor 4 (Mus musculus, UniProt Q9QUK6); assay: as §3; type: cell-based; in short: as §2
# T3 sequence (Q9QUK6 whole entry): T2 sequence (whole entry)
# [9] = Amphiphilicity of the compound assessed as critical micelle concentration by spectrofluorophotometry; type: physicochemical
# In short: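 The CMC in aqueous solution was determined from the polarity-dependent change in the fluorescence spectrum of pyrene as it partitions into micelles formed by the compound.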
# [10] = target: T1, Toll-like receptor 4; assay: Agonist activity at TLR4 (unknown origin) expressed in HEK293 Blue cells measured after 2 to 4 hrs by spectrophotometry
# [11] = target: T2, Toll-like receptor 4 (Mus musculus); assay: Antagonist activity at mouse TLR4 in mouse BMDM cells assessed as inhibition of LPS-stimulated IL-6 production compound treated for 1 hr before LPS challenge by ELISA; type: cell-based
# In short: (§4)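 Bone marrow-derived murine macrophages in RPMI with 10% FBS were pretreated with compound (0–2 µM), and LPS was added 1 hour later. After overnight incubation, IL-6 and TNF-α in the medium were measured by ELISA. Cells not given LPS served as negative controls.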
# [12] = target: T2, Toll-like receptor 4 (Mus musculus); assay: Antagonist activity at mouse TLR4 in mouse BMDM cells assessed as inhibition of LPS-stimulated TNFalpha production compound treated for 1 hr before LPS challenge by ELISA; type: cell-based; in short: as §4
# [13] = target: T2, Toll-like receptor 4 (Mus musculus); assay: Activation of mouse TLR4 in mouse BMDM cells by ELISA; type: cell-based
# [14] = target: T2, Toll-like receptor 4 (Mus musculus); assay: Antagonist activity at mouse TLR4 in mouse BMDM cells assessed as inhibition of LPS-stimulated IL-6 production at 1 to 2 uM for 1 hr before LPS treatment by ELISA; type: cell-based; in short: as §4
# [15] = target: T2, Toll-like receptor 4 (Mus musculus); assay: Antagonist activity at mouse TLR4 in mouse BMDM cells assessed as inhibition of LPS-stimulated TNFalpha production at 1 to 2 uM for 1 hr before LPS treatment by ELISA; type: cell-based; in short: as §4
# [16] = target: T2, Toll-like receptor 4 (Mus musculus); assay: Antagonist activity at mouse TLR4 in mouse BMDM cells assessed as inhibition of LPS-stimulated IL-6 production at 0.1 to 0.5 uM for 1 hr before LPS treatment by ELISA; type: cell-based; in short: as §4
# [17] = target: T2, Toll-like receptor 4 (Mus musculus); assay: Antagonist activity at mouse TLR4 in mouse BMDM cells assessed as inhibition of LPS-stimulated TNFalpha production at 0.1 to 0.5 uM for 1 hr before LPS treatment by ELISA; type: cell-based; in short: as §4
# [18] = test system: Mus musculus; assay: Immunosuppressive C57/B16 mouse assessed as inhibition of LPS-induced immune activation measured as TNFalpha secretion at 2 x 10^-7 mol, ip 1 hr prior LPS challenge by ELISA; type: functional, organism-based
# In short: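 C57/Bl6 mice were given compound i.p. at 2·10^-7 mol/mouse, then LPS i.p. (1·10^-9 mol/mouse) 1 hour later. Sera were collected three hours after LPS and serum TNF-α concentration was determined.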
# T1 sequence (O00206 whole entry): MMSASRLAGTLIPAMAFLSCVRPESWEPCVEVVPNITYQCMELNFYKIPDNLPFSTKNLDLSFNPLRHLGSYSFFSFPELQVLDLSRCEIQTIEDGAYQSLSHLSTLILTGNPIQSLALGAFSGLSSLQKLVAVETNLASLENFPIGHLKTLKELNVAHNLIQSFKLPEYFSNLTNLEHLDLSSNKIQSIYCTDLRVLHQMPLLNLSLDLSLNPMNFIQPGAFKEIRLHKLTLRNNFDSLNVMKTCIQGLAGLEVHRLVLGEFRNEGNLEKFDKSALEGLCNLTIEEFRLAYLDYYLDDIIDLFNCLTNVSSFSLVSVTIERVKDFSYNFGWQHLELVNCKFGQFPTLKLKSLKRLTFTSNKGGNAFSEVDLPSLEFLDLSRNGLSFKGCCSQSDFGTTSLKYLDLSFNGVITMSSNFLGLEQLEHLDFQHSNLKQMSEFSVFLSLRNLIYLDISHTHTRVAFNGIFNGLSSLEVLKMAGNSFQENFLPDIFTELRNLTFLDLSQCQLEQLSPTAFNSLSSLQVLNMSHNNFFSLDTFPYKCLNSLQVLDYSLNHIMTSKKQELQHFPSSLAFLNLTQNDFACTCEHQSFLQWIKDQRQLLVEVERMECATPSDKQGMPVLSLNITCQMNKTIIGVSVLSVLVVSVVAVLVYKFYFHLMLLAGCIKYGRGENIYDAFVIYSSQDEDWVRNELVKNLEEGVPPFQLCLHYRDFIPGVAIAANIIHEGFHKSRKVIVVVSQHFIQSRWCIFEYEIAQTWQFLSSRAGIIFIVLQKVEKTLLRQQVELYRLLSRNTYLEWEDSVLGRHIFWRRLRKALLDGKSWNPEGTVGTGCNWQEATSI
Compound,pIC50 [1],inhibition [1],Activity [2],Activity [3],Activity [4],Activity [5],pIC50 [6],inhibition [6],inhibition [7],pIC50 [8],CMC [9] [µM],Activity [10],Activity [6],Activity [7],also measured
CCCCCC(=O)O[C@@H]1[C@H](OC(=O)CCCCC)[C@@H](O[C@H]2O[C@H](Cn3cc(CNC(=S)NCCN)nn3)[C@@H](OC(=O)CCCCC)[C@H](OC(=O)CCCCC)[C@H]2OC(=O)CCCCC)O[C@H](Cn2cc(CNC(=S)NCCN)nn2)[C@H]1OC(=O)CCCCC,5.30,Dose-dependent effect,inactive,Non-toxic,inactive,inactive,6.22,Dose-dependent effect,Dose-dependent effect,6.22,10.9,inactive,–,–,–
CCCCCCO[C@@H]1[C@H](OCCCCCC)[C@@H](O[C@H]2O[C@H](CSCCN)[C@@H](OCCCCCC)[C@H](OCCCCCC)[C@H]2OCCCCCC)O[C@H](CSCCN)[C@H]1OCCCCCC,–,inactive,–,–,inactive,inactive,–,–,–,–,–,–,inactive,inactive,–
CCCCCC(=O)O[C@@H]1[C@@H](OC(=O)CCCCC)[C@@H](OC)O[C@H](Cn2cc(CN(CCNC(=S)NCCN)CCNC(=S)NCCN)nn2)[C@H]1OC(=O)CCCCC,–,inactive,–,–,inactive,inactive,–,–,–,–,–,–,inactive,inactive,–
CCCCCCO[C@@H]1[C@@H](OCCCCCC)[C@@H](OC)O[C@H](CN)[C@H]1OCCCCCC,–,inactive,–,–,inactive,inactive,–,–,–,–,–,–,inactive,inactive,–
CCCCCCCCCCCCCCO[C@H]1[C@@H](OC)O[C@H](CSCCN)[C@@H](O)[C@@H]1OCCCCCCCCCCCCCC,–,inactive,–,–,inactive,inactive,–,–,–,–,–,–,inactive,inactive,–
CCCCCC(=O)O[C@@H]1[C@@H](OC(=O)CCCCC)[C@@H](OC)O[C@H](CSCCNC(=S)NCCN(CCN)CCN)[C@H]1OC(=O)CCCCC.Cl,5.43,Dose-dependent effect,inactive,Non-toxic,inactive,inactive,5.41,Dose-dependent effect,Dose-dependent effect,5.48,59.7,inactive,–,–,inhibition [11]: inactive; inhibition [12]: inactive; Activity [13]: inactive
CCCCCC(=O)O[C@@H]1[C@H](OC(=O)CCCCC)[C@@H](O[C@H]2O[C@H](Cn3cc(CN(CCN)CCN)nn3)[C@@H](OC(=O)CCCCC)[C@H](OC(=O)CCCCC)[C@H]2OC(=O)CCCCC)O[C@H](Cn2cc(CN(CCN)CCN)nn2)[C@H]1OC(=O)CCCCC,6.22,Dose-dependent effect,inactive,Non-toxic,inactive,inactive,6.70,Dose-dependent effect,Dose-dependent effect,6.70,350,inactive,–,–,inhibition [14]: Dose-dependent effect; inhibition [15]: Dose-dependent effect; inhibition [16]: inactive; inhibition [17]: inactive; inhibition [18]: Active
CCCCCCO[C@H]1[C@@H](OC)O[C@H](CSCCN)[C@@H](O)[C@@H]1OCCCCCC,–,inactive,–,–,inactive,inactive,–,–,–,–,–,–,inactive,inactive,–
CCCCCC(=O)O[C@@H]1[C@H](OC(=O)CCCCC)[C@@H](O[C@H]2O[C@H](CSCCN)[C@@H](OC(=O)CCCCC)[C@H](OC(=O)CCCCC)[C@H]2OC(=O)CCCCC)O[C@H](CSCCN)[C@H]1OC(=O)CCCCC,5.89,Dose-dependent effect,inactive,Non-toxic,inactive,inactive,5.85,Dose-dependent effect,Dose-dependent effect,6.10,97.7,inactive,–,–,inhibition [11]: inactive; inhibition [12]: inactive; Activity [13]: inactive
CCCCCCCCCCCCCCO[C@@H]1[C@H](OCCCCCCCCCCCCCC)[C@@H](O[C@H]2O[C@H](CSCCN)[C@@H](OCCCCCCCCCCCCCC)[C@H](OCCCCCCCCCCCCCC)[C@H]2OCCCCCCCCCCCCCC)O[C@H](CSCCN)[C@H]1OCCCCCCCCCCCCCC,–,inactive,–,–,inactive,inactive,–,–,–,–,–,–,inactive,inactive,–
